ChEMBL document CHEMBL1142566, “Natural and synthetic 2,2-dimethylpyranocoumarins with antibacterial activity” (2005)
The source made the active and inactive calls. No cut-off for these calls is given here.

Tests used:
Assay type in all cases: functional
[1] = system: Klebsiella pneumoniae; test: Antimicrobial activity against Klebsiella pneumoniae ATCC 13883 after 24 hrs by disk diffusion assay
How it was run: (§1)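 Bauer-Kirby disk diffusion on trypticase Mueller-Hinton agar. Plates were seeded with ATCC reference strains to a final 10⁷ cell/mL. Test compounds were dissolved in DMSO and applied to 6 mm paper disks, with solvent-only disks as negative control. Plates were incubated 24 h at 37 °C. Inhibition zone diameter (mm) was averaged over three experiments and scored <7 (-), 7-10 (+), 11-16 (++), >16 (+++).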

[2] = system: Pseudomonas aeruginosa; test: Antimicrobial activity against Pseudomonas aeruginosa ATCC 27853 after 24 hrs by disk diffusion assay; how it was run: as §1
[3] = system: Escherichia coli; test: Antimicrobial activity against Escherichia coli ATCC 25922 after 24 hrs by disk diffusion assay; how it was run: as §1
[4] = system: Staphylococcus aureus; test: Antimicrobial activity against Staphylococcus aureus ATCC 25923 after 24 hrs by disk diffusion assay; how it was run: as §1
[5] = system: Enterobacter cloacae; test: Antimicrobial activity against Enterobacter cloacae ATCC 13047 after 24 hrs by disk diffusion assay; how it was run: as §1
[6] = system: Proteus mirabilis; test: Antimicrobial activity against Proteus mirabilis after 24 hrs by disk diffusion assay; how it was run: as §1
[7] = system: Staphylococcus epidermidis; test: Antimicrobial activity against Staphylococcus epidermidis ATCC 12228 after 24 hrs by disk diffusion assay; how it was run: as §1

Row | Structure (SMILES) | Activity [1] | Activity [2] | Activity [3] | Activity [4] | Activity [5] | Activity [6] | Activity [7] | inhibition zone (IZ) [1] | inhibition zone (IZ) [2] | inhibition zone (IZ) [3] | inhibition zone (IZ) [4] | inhibition zone (IZ) [5] | inhibition zone (IZ) [6] | inhibition zone (IZ) [7]
1 | CC1(C)C=Cc2cc3ccc(=O)oc3cc2O1 | inactive | inactive | inactive | inactive | inactive | inactive | inactive |  |  |  |  |  |  | 
2 | CC1(C)C=Cc2c(c3c(c4ccc(=O)oc24)OC(C)(C)C=C3)O1 [DIPETALOLACTONE] |  |  |  |  |  |  |  | 7 mm | 11 mm | 7 mm | 11 mm | 7 mm | 7 mm | 7 mm
3 | CC(=O)O[C@H]1c2c(ccc3ccc(=O)oc23)OC(C)(C)[C@H]1OC(C)=O | inactive | inactive | inactive | inactive | inactive | inactive | inactive |  |  |  |  |  |  | 
4 | CC1(C)C=Cc2c(ccc3ccc(=O)oc23)O1 | inactive | inactive | inactive | inactive | inactive | inactive | inactive |  |  |  |  |  |  | 
5 | CC1(C)C=Cc2c(O)cc3oc(=O)ccc3c2O1 | inactive | inactive | inactive | inactive | inactive | inactive | inactive |  |  |  |  |  |  | 
6 | CC1(C)Oc2ccc3ccc(=O)oc3c2[C@H](O)[C@H]1Br | inactive | inactive | inactive | inactive | inactive | inactive | inactive |  |  |  |  |  |  | 
7 | CC(=O)Oc1cc2oc(=O)ccc2c2c1C=CC(C)(C)O2 |  |  |  |  |  |  |  | 7 mm | 7 mm | 7 mm | 7 mm | 7 mm | 7 mm | 7 mm
8 | COc1cc2oc(=O)ccc2c2c1C=CC(C)(C)O2 [ALLOXANTHOXYLETIN] |  |  |  |  |  |  |  | 7 mm | 11 mm | 7 mm | 7 mm | 7 mm | 7 mm | 7 mm
9 | COc1cc2c(c3oc(=O)ccc13)[C@H](OC(=O)c1ccccc1)[C@@H](Br)C(C)(C)O2 (racemic) |  |  |  |  |  |  |  | 7 mm | 11 mm | 7 mm | 7 mm | 7 mm | 7 mm | 7 mm
10 | CC1(C)Oc2ccc3ccc(=O)oc3c2[C@H](O)[C@@H]1O | inactive | inactive | inactive | inactive | inactive | inactive | inactive |  |  |  |  |  |  | 
11 | O=C(O)[C@H]1/C(=C/CO)O[C@@H]2CC(=O)N21 [CLAVULANIC ACID] |  |  |  |  |  |  |  | > 16 mm | >16 mm | >16 mm | >16 mm | >16 mm |  | >16 mm
12 | COc1cc(OC)c2ccc(=O)oc2c1 [CITROPTEN] |  |  |  |  |  |  |  | 7 mm | 11 mm | 7 mm | 7 mm | 7 mm | 7 mm | 11 mm
13 | CC(=O)Oc1cc2c(c3oc(=O)ccc13)C=CC(C)(C)O2 |  |  |  |  |  |  |  | 7 mm | 7 mm | 7 mm | 7 mm | 7 mm | 7 mm | 7 mm
14 | COc1cc2c(c3oc(=O)ccc13)C=CC(C)(C)O2 |  |  |  |  |  |  |  | 7 mm | 11 mm | 7 mm | 7 mm | 7 mm | 11 mm | 7 mm
15 | COc1cc2c(c3oc(=O)ccc13)[C@H](OC(C)=O)[C@@H](Br)C(C)(C)O2 (racemic) |  |  |  |  |  |  |  | <7 mm | <7 mm | <7 mm | 7 mm | <7 mm | 7 mm | 11 mm
16 | COc1cc2c(c3oc(=O)ccc13)C(OC(C)=O)CC(C)(C)O2 (racemic) |  |  |  |  |  |  |  | <7 mm | <7 mm | <7 mm | 11 mm | <7 mm | 7 mm | 11 mm
17 | CC1(C)S[C@@H]2[C@H](NC(=O)[C@H](N)c3ccc(O)cc3)C(=O)N2[C@H]1C(=O)O [AMOXICILLIN] |  |  |  |  |  |  |  | 11 mm | >16 mm | >16 mm | >16 mm | >16 mm |  | >16 mm
18 | CC(=O)OC1CC(C)(C)Oc2ccc3ccc(=O)oc3c21 (stereo not given) | inactive | inactive | inactive | inactive | inactive | inactive | inactive |  |  |  |  |  |  | 
19 | CC1(C)CC(O)c2c(ccc3ccc(=O)oc23)O1 (stereo not given) | inactive | inactive | inactive | inactive | inactive | inactive | inactive |  |  |  |  |  |  | 
20 | O=c1ccc2c(O)cc(O)cc2o1 |  |  |  |  |  |  |  | 7 mm | 7 mm | 7 mm | 7 mm | 7 mm | 7 mm | 7 mm
21 | COc1cc2c(c3oc(=O)ccc13)[C@H](O)[C@@H](Br)C(C)(C)O2 (racemic) |  |  |  |  |  |  |  | 7 mm | 11 mm | 7 mm | 7 mm | 7 mm | 7 mm | 7 mm
22 | CCN[C@@H]1C[C@H](N)[C@@H](O[C@H]2OC(CN)=CC[C@H]2N)[C@H](O)[C@H]1O[C@H]1OC[C@](C)(O)[C@H](NC)[C@H]1O [NETILMICIN] |  |  |  |  |  |  |  | 11 mm | >16 mm | >16 mm | >16 mm | >16 mm |  | >16 mm
23 | CC1(C)Oc2ccc3ccc(=O)oc3c2[C@H](OC(=O)c2ccccc2)[C@H]1Br |  |  |  |  |  |  |  | 7 mm | 7 mm | 7 mm | 7 mm | 7 mm | 7 mm | 7 mm
24 | COc1cc2c(c3oc(=O)ccc13)[C@H](OC(C)=O)[C@H](OC(C)=O)C(C)(C)O2 (racemic) | inactive | inactive | inactive | inactive | inactive | inactive | inactive |  |  |  |  |  |  | 
25 | CC(=O)O[C@H]1c2c(ccc3ccc(=O)oc23)OC(C)(C)[C@@H]1Br |  |  |  |  |  |  |  | <7 mm | <7 mm | <7 mm | 11 mm | <7 mm | 7 mm | 11 mm
26 | COc1cc2c(c3oc(=O)ccc13)C(O)CC(C)(C)O2 (racemic) | inactive | inactive | inactive | inactive | inactive | inactive | inactive |  |  |  |  |  |  | 
27 | CC(=O)Oc1cc(OC(C)=O)c2ccc(=O)oc2c1 |  |  |  |  |  |  |  | 7 mm | 7 mm | 7 mm | 7 mm | 7 mm | 7 mm | 11 mm
28 | COc1cc2c(c3oc(=O)ccc13)[C@H](O)[C@H](O)C(C)(C)O2 (racemic) | inactive | inactive | inactive | inactive | inactive | inactive | inactive |  |  |  |  |  |  | 
29 | CC1(C)C=Cc2c(cc(O)c3ccc(=O)oc23)O1 | inactive | inactive | inactive | inactive | inactive | inactive | inactive |  |  |  |  |  |  | 
